Measurements from ChEMBL document CHEMBL1212827, “Unnatural amino acid side chains as S1, S1', and S2' probes yield cationic antimicrobial peptides with stability toward chymotryptic degradation” (J Med Chem, 2010).
In brackets after ≈: the same amount, converted by molar mass. Non-standard residues stand in square brackets, D forms with d. Residues, ends and D or L forms follow the SMILES beside them. *: point of attachment. Phe(4-guanidino) = N=C(N)Nc1ccc(C[C@H](N)C(=O)O)cc1; Bip = N[C@@H](Cc1ccc(-c2ccccc2)cc1)C(=O)O; Dip = N[C@H](C(=O)O)C(c1ccccc1)c1ccccc1; Phe(4-NH2) = Nc1ccc(C[C@H](N)C(=O)O)cc1; hArg = N=C(N)NCCCC[C@H](N)C(=O)O; Agp = N=C(N)NC[C@H](N)C(=O)O; NHPhenethyl = c1ccc(CCN*)cc1; Orn = NCCC[C@H](N)C(=O)O; NHBn = c1ccc(CN*)cc1

What was measured:
Staphylococcus aureus [1] = test: Antibacterial activity against methicillin-resistant Staphylococcus aureus ATCC 33591; format: functional
[2] = Stability of the compound in 0.1 M NH4HCO3 buffer at pH 8.2 assessed as half life in presence of chymotrypsin; format: physicochemical; settings: for half-life: chymotrypsin in NH4HCO3 buffer; for t1/2: isolated protein
Summary of the method: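 Peptide 1 mg/mL stock; chymotrypsin 1 mg per 50 mL buffer; both diluted tenfold into 0.1 M NH4HCO3 pH 8.2 and incubated at 37 °C. Aliquots quenched with water/acetonitrile 60/40 containing 0.5% TFA and run on RP-HPLC. Half-life calculated from 214 nm peak areas over the first 5 h. Under 10% degradation at 24 h counted as stable. Enzyme-free samples at 0 and 24 h served as controls.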

Staphylococcus aureus [3] = test: Antibacterial activity against Staphylococcus aureus ATCC 25923; format: functional
Escherichia coli = test: Antibacterial activity against Escherichia coli ATCC 25922; format: functional
[4] = Toxicity in human RBC assessed as hemolysis at 1 mM after 30 mins relative to control; format: cell-based, Erythrocyte; settings: red blood cells (RBC), read-out: Activity
Summary of the method: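 Fresh heparinized human erythrocytes, washed in normal saline. Peptides at 25–1000 μg/mL with 1% v/v final erythrocytes, 30 min at 37 °C with agitation. Supernatant OD read at 405 nm. Saline served as 0% and 1% Triton X as 100% hemolysis; percent lysis taken relative to their difference.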

[5] = Binding affinity to chymotrypsin by isothermal titration […]
Summary of the method: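 Isothermal titration calorimetry at 25 °C in 0.1 M NH4HCO3 pH 8.2. Peptide (2.1 mM in syringe) injected in 20 aliquots of 5 μL into stirred (150 rpm) chymotrypsin (0.1 mM), 400 s between injections. First injection point discarded. KD fitted from heats of interaction.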

| SMILES | MIC (Staphylococcus aureus [1]) [µM] | half-life [2] [h] | MIC (Staphylococcus aureus [3]) [µM] | Activity (Escherichia coli) [µM] | hemolysis at 0.5 h, 1000 µM [4] [%] | t1/2 [2] | Kd [5] [µM] |
| --- | --- | --- | --- | --- | --- | --- | --- |
| N=C(N)NCCC[C@H](N)C(=O)N[C@@H](Cc1c[nH]c2ccccc12)C(=O)N[C@@H](Cc1ccc(NC(=N)N)cc1)C(=O)NCc1ccccc1 (H-Arg-Trp-[Phe(4-guanidino)]-NHBn) | 10 (≈ 6.54 µg/mL) | 4 | 50 (≈ 32.7 µg/mL) | >200 | – | – | – |
| N=C(N)NCCC[C@H](N)C(=O)N[C@@H](Cc1c[nH]c2ccccc12)C(=O)N[C@@H](CCCCN)C(=O)NCc1ccccc1 (H-Arg-Trp-Lys-NHBn) | 54 (≈ 31.2 µg/mL) | 4 | 163 (≈ 94.2 µg/mL) | >200 | – | – | – |
| N=C(N)NCCC[C@H](NC(=O)[C@H](Cc1ccccc1)NC(=O)[C@@H](N)CCCNC(=N)N)C(=O)NCc1ccccc1 (H-Arg-Phe-Arg-NHBn) | 83 (≈ 47 µg/mL) | 3 | 165 (≈ 93.5 µg/mL) | >200 | – | – | – |
| N=C(N)NCCC[C@H](N)C(=O)N[C@@H](Cc1ccc(N)cc1)C(=O)N[C@@H](Cc1c[nH]c2ccccc12)C(=O)NCc1ccccc1 (H-Arg-[Phe(4-NH2)]-Trp-NHBn) | 79 (≈ 48.3 µg/mL) | 17 | 157 (≈ 96 µg/mL) | >200 | – | – | – |
| N=C(N)NCCC[C@H](NC(=O)[C@@H](N)CCCNC(=N)N)C(=O)N[C@@H](Cc1c[nH]c2ccccc12)C(=O)NCc1ccccc1 (H-Arg-Arg-Trp-NHBn) | 26 (≈ 15.7 µg/mL) | 7 | 79 (≈ 47.9 µg/mL) | >200 | – | – | – |
| NC(=O)[C@H](CCCN=C(N)N)NC(=O)[C@H](Cc1c[nH]c2ccccc12)NC(=O)[C@@H](N)CCCN=C(N)N (H-Arg-Trp-Arg-NH2) | > 200 | 5 | > 200 | >200 | > 134 | – | – |
| N=C(N)NCCC[C@H](NC(=O)[C@H](Cc1c[nH]c2ccccc12)NC(=O)[C@@H](N)CCCNC(=N)N)C(=O)NCc1ccccc1 (H-Arg-Trp-Arg-NHBn) | 132 (≈ 80 µg/mL) | 2 | 79 (≈ 47.9 µg/mL) | >200 | > 5 | – | – |
| N=C(N)NCCC[C@H](N)C(=O)N[C@@H](Cc1c[nH]c2ccccc12)C(=O)N[C@@H](Cc1ccc(N)cc1)C(=O)NCc1ccccc1 (H-Arg-Trp-[Phe(4-NH2)]-NHBn) | 79 (≈ 48.3 µg/mL) | – | 157 (≈ 96 µg/mL) | >200 | > 5 | Stable | – |
| N=C(N)NCCCC[C@H](NC(=O)[C@H](Cc1c[nH]c2ccccc12)NC(=O)[C@@H](N)CCCNC(=N)N)C(=O)NCc1ccccc1 (H-Arg-Trp-[hArg]-NHBn) | 52 (≈ 32.2 µg/mL) | 1 | 78 (≈ 48.3 µg/mL) | >200 | – | – | – |
| N=C(N)NCCC[C@H](N)C(=O)N[C@@H](Cc1c[nH]c2ccccc12)C(=O)N[C@@H](CCCN)C(=O)NCc1ccccc1 (H-Arg-Trp-[Orn]-NHBn) | 55 (≈ 31 µg/mL) | 20 | 110 (≈ 62 µg/mL) | >200 | > 1 | – | – |
| N=C(N)NCCC[C@H](NC(=O)[C@@H](NC(=O)[C@@H](N)CCCNC(=N)N)C(c1ccccc1)c1ccccc1)C(=O)NCc1ccccc1 (H-Arg-[Dip]-Arg-NHBn) | 10 (≈ 6.43 µg/mL) | – | 25 (≈ 16.1 µg/mL) | >200 | > 10 | Stable | – |
| N=C(N)NCCC[C@H](NC(=O)[C@H](Cc1ccc(-c2ccccc2)cc1)NC(=O)[C@@H](N)CCCNC(=N)N)C(=O)NCc1ccccc1 (H-Arg-[Bip]-Arg-NHBn) | 15 (≈ 9.64 µg/mL) | – | 10 (≈ 6.43 µg/mL) | >200 | > 5 | Stable | 18.4 |
| N=C(N)NCCC[C@H](N)C(=O)N[C@@H](Cc1c[nH]c2ccccc12)C(=O)N[C@@H](CNC(=N)N)C(=O)NCc1ccccc1 (H-Arg-Trp-[Agp]-NHBn) | 16 (≈ 9.24 µg/mL) | – | 54 (≈ 31.2 µg/mL) | >200 | > 2 | Stable | 61.1 |
| N=C(N)NCCC[C@H](N)C(=O)N[C@@H](Cc1ccc(NC(=N)N)cc1)C(=O)N[C@@H](Cc1c[nH]c2ccccc12)C(=O)NCc1ccccc1 (H-Arg-[Phe(4-guanidino)]-Trp-NHBn) | 15 (≈ 9.81 µg/mL) | – | 50 (≈ 32.7 µg/mL) | >200 | > 2 | Stable | – |
| N=C(N)NCCC[C@H](NC(=O)[C@H](Cc1c[nH]c2ccccc12)NC(=O)[C@@H](N)CCCNC(=N)N)C(=O)NCCc1ccccc1 (H-Arg-Trp-Arg-NHPhenethyl) | 26 (≈ 16.1 µg/mL) | 0.5 | 52 (≈ 32.2 µg/mL) | >200 | – | – | – |
